RAD52 anneal inh – blocks human RAD52 DNA annealing; P43351; recombinant RAD52 DNA annealing, FRET fluorescence; inhibition, % at 18.7 µM; 0.46% of 360,000 active; AID 651710;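 active = every replicate showing at least 50% inhibition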
Target sequence (P43351 whole entry, looked up): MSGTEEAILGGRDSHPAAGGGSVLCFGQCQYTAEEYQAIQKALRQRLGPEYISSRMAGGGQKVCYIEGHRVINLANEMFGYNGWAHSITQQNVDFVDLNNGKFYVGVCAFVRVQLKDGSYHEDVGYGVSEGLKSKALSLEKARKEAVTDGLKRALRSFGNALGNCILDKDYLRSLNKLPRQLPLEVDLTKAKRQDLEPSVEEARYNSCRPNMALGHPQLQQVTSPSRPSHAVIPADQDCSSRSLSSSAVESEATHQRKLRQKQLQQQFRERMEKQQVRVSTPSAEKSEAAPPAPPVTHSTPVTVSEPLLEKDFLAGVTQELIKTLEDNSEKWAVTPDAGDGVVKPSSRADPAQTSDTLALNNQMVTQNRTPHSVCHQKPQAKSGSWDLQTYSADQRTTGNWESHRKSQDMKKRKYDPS
RAD54 inh – inhibitors of human RAD54 branch migration | Q92698 | RAD54 Holliday junction branch migration, FAM/BHQ fluorescence | inhibition, % at 10.4 µM | 0.14% of 360,000 active | AID 602329;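 active = mean normalized replicate activity at least 40 and at least half of replicates scoring 40 or more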;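 also: 0% = median of neutral control wells and 100% = median of positive control wells; inhibitors cause a drop in the FAM fluorescence signal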
E-sel inducer – induces E-selectin expression in human endothelial cells. P16581. HUVEC E-selectin immunofluorescence imaging; normalized: neutral wells 0, TNF-alpha wells 100. 0.37% of 260,000 active. AID 686992. activation, % at 7.58 µM;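 active = mean E-selectin-positive cell signal at least 10% of the positive control, reached in at least 60% of replicates, without over 20% cell loss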
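Test system: HUVEC; input: 3,000 HUVEC/well; measured by: immunofluorescence imaging; read-out: % PE-positive cells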
rRNA inh HTS – inhibits bacterial ribosomal RNA function over humanized ribosomes. E. coli WT GFP vs humanized-ribosome RFP mutants, fluorescence, 24 h; hits give low values; DMSO median 0, no signal -100. GFP signal change (wild-type ribosome), % (no concentration beside the values). 1.6% of 350,000 active;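 active = significant combined selectivity score with lowered wild-type GFP, culture density cut under 30%, mutant RFP and density less affected; inactive = any of these conditions unmet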
PglD DTNB – PglD (C. jejuni) enzyme inhibition | purified PglD enzyme, DTNB colorimetric CoA detection | inhibition, % at 12.5 µM | 0.098% of 360,000 active; in the data active = inhibition above about 16%, passing the limit was not always enough
Xi reactivation – X-chromosome reactivation activator. XiGFP mouse fibroblasts, % GFP-positive cells imaging, 3 d; cells co-treated with 5-aza-dC sensitizer; scaled so ellipticine positive control = 100%. activation, % at 7.58 µM. 0.055% of 360,000 active. AID 743238;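 active = mean normalized replicate activation at least 10% and every replicate at or above 10%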;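 also: 0% = median of on-plate neutral control wells and 100% = ellipticine 6 µM median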
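System: 68-5-11 XiGFP fibroblast line | Buffer or medium: DMEM containing 5-aza-dC | Compound: Single point | Times: Compounds 3 days, fix/stain 15 min at room temperature | Benchmarks: Positive control ellipticine, 6 µM final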
* hit, by the source's call; i = inactive; . = no result shown. Only some compounds are listed: those with a hit (about 2% of all), similar ones and a draw of the others.

SMILES	RAD52 anneal inh	RAD54 inh	E-sel inducer	rRNA inh HTS	PglD DTNB	Xi reactivation
Cc1c(OCC(=O)NC2CC(C)(C)NC(C)(C)C2)ccc2c3c(c(=O)oc12)CCC3	-0.7	13.6	.	5.6	2.8	0.2
O=C1CCCc2c1nc(-c1ccc(F)cc1)n2O	-14.9	.	-0.2	3.8	.	0.3
O=C(/C=C/c1ccco1)N(Cc1cccc(Cl)c1)C1CCS(=O)(=O)C1 (stereo unspecified)	-22.7	.	0.9	1.8	.	0.4
O=C(N/N=C/c1ccc[nH]1)c1cc(-c2ccc(Cl)cc2)nc2ccccc12	-22.5	.	-1.8	-38.5*	.	0.0
COc1ccc(CCn2c(O)cc3nn(-c4nc5ccccc5s4)c(=O)c-3c2C)cc1	-14.4	.	19.2	-17.5*	.	0.4
Cc1nn(-c2ccccc2)c(C)c1NC(=O)COc1ccc2ccccc2c1	-3.1	3.1	.	-19.6*	3.8	.
CCn1c(C)nc2cc(C(=O)NNC(=S)Nc3ccccc3OC)ccc21	-16.4	.	.	-19.5*	.	3.1
C[C@H]1CN([C@@H](C)CO)C(=O)Cc2cc(NC(=O)CCCCCC(=O)Nc3ccccc3N)ccc2O[C@H]1CN(C)C	-7.4	-6.5	-2.9	0.3	15.0	0.0
O=C(CN1C(=O)c2ccccc2C1=O)Nc1cccc(S(=O)(=O)Nc2ccccc2Cl)c1	2.5	.	2.1	-25.9*	.	-0.1
C[C@@H]1CN([C@H](C)CO)S(=O)(=O)c2ccc(-c3cncnc3)cc2O[C@@H]1CN(C)C(=O)C1CC1	.	.	-4.1	2.3	.	0.8
CC(C)NC(=O)N(C)C[C@H]1Oc2ccc(NC(=O)Nc3ccc(C(F)(F)F)cc3)cc2CC(=O)N([C@@H](C)CO)C[C@H]1C	-8.0	-3.4	2.0	-5.9	-0.1	-1.3
O=C(/C=C/c1ccc(Cl)cc1)NC1CC2CCC1C2 (stereo unspecified)	-15.4	-0.8	34.7*	-50.0	-4.0	0.0
COC(=O)C[C@H]1CC[C@H]2[C@@H](COc3ccc(NC(=O)c4cccc(OC)c4)cc3C(=O)N2C)O1	1.4	6.3	0.1	-0.7	1.5	0.1
O=C(N[C@@H]1CC[C@@H](CCNS(=O)(=O)c2ccc(F)cc2)O[C@@H]1CO)c1ccccn1	-8.7	1.8	0.3	-0.4	4.4	0.2
CCN(CC)CCN(C(=O)CN1C(=O)c2ccccc2C1=O)c1nc2cc3c(cc2s1)OCO3	-2.9	35.3	.	0.0	-0.3	0.1
Cc1csc(NC(=O)CSCC(=O)O)c1-c1nc2ccccc2s1	-10.4	.	0.5	-50.7*	.	-0.1
Cc1ccc(NC(=O)c2ccncc2)cc1S(=O)(=O)N(C)C	-20.3	-2.8	.	10.1	0.7	0.3
CO[C@H]1CC[C@H]2CCN(C)C(=O)[C@@H](C)[C@H](OC)CN(C)C(=O)c3cccc(C#N)c3OC[C@@H]1O2	-1.6	7.0	0.2	6.1	1.2	-0.1
S=C(NCCc1ccccc1)Nc1cccc2cnccc12	-10.2	1.7	15.0	-27.0*	-0.5	0.2
CCCCn1c(=N)n(CC(=O)c2ccc(OC)cc2)c2ccccc21	-9.5	.	.	-43.4*	.	0.5
C[C@H](CO)N1C[C@H](C)[C@H](CN(C)S(C)(=O)=O)Oc2ccc(NC(=O)CCCCCC(=O)Nc3ccccc3N)cc2CC1=O	1.9	4.7	-5.3	7.9	-2.5	-0.1
COc1ccc(CCn2c(C)cc(C(=O)CN3C(=O)C(=O)N(Cc4ccco4)C3=O)c2C)cc1	-35.4	9.0	6.1	1.0	3.4	34.3*
Cc1ccc(S(=O)(=O)N2CCN(Cc3cccc(F)c3)CC2)cc1	1.7	-14.2	0.5	-27.7*	0.7	1.3
CCOC(=O)CCCNC(=O)CCNC(=O)c1ccc(OC)cc1	.	2.8	.	.	-1.2	.
Cc1ccccc1CN1CCN(S(C)(=O)=O)CC1	-4.3	2.1	.	2.3	-1.8	.
SMILES	RAD52 anneal inh	RAD54 inh	E-sel inducer	rRNA inh HTS	PglD DTNB	Xi reactivation
CCCCCOc1ccc(C(=O)NCCC(=O)NCCCC(=O)OCC)cc1	-8.3	.	.	-25.1*	.	0.1
COc1ccc(S(=O)(=O)N(C)C[C@@H]2Oc3c(NC(=O)C4CCOCC4)cccc3C(=O)N([C@@H](C)CO)C[C@@H]2C)cc1	-12.4	2.8	0.2	2.1	2.2	-0.4
C[C@@H]1CN([C@@H](C)CO)C(=O)c2cc(NC(=O)c3ccncc3)ccc2O[C@@H](C)CCCCO[C@@H]1CN(C)C	-11.7	2.9	0.0	-1.2	-0.9	-0.1
O=Cc1cn(CCOc2ccccc2F)c2ccccc12	-11.5	-1.5	.	-42.0*	-2.1	0.0
COc1ccc(C(=O)C2CCCN(C(=O)c3noc4c3CCCC4)C2)cc1F (stereo unspecified)	-6.1	11.4	.	-25.3*	-2.3	0.0
C[C@H]1CN([C@@H](C)CO)S(=O)(=O)c2ccc(C#Cc3ccncc3)cc2O[C@H]1CN(C)C(=O)c1ccncc1	-11.8	-4.3	-0.1	-4.0	-5.6	-0.9
Cc1ccc(NC(=O)c2ccc(Br)o2)cc1S(=O)(=O)N(C)C	-38.4	.	-0.3	-21.4*	.	0.0
C[C@@H]1CN([C@H](C)CO)C(=O)c2cc(NS(C)(=O)=O)ccc2O[C@@H](C)CCCCO[C@H]1CN(C)C(=O)NC1CCCCC1	.	-4.4	.	4.6	0.9	0.1
COc1ccc2c3c([nH]c2c1)[C@H](CO)N(S(C)(=O)=O)CC31CN(C(=O)Nc2ccccc2)C1	6.4	.	0.6	-2.0	.	0.6
O=C(O)C/C(=C\c1cccc(NC(=O)c2ccccc2Cl)c1)c1nc2ccccc2s1	-16.7	4.7	.	-35.0*	1.9	0.3
CCOc1ccc(-c2onc(C(F)(F)F)c2-c2cscn2)c(O)c1	2.4	-0.2	.	-43.0*	1.6	.
O=C1c2ccccc2S(=O)(=O)c2cc(N3CCC(C(=O)N4CCCCC4)CC3)ccc21	i	.	.	-20.9*	.	0.0
CCCCCCOc1ccc(C(CC(N)=O)C(=O)O)cc1 (stereo unspecified)	-6.2	-5.5	79.7*	6.6	-3.3	0.1
COc1ccccc1Cn1c(=S)[nH]c2ccc(F)cc2c1=O	-11.8	3.8	-0.2	-14.0*	-1.2	0.0
Cc1nc(SCC(=O)N(C)C2CCCCC2)[nH]c(=O)c1Cc1ccccc1	-15.7	-3.7	.	-26.4*	1.1	.
COc1ccc(NC(=O)N(C)C[C@H]2OCCCC[C@@H](C)Oc3ccc(NS(=O)(=O)c4ccccc4)cc3C(=O)N([C@H](C)CO)C[C@@H]2C)cc1	98.8*	0.3	-0.1	3.4	2.5	0.1
C[C@@H]1CN([C@@H](C)CO)C(=O)c2cccc(NC(=O)Nc3ccc(F)cc3)c2O[C@H]1CN(C)CC1CCCCC1	-6.9	-0.2	58.0*	-9.7	5.7	-0.1
C/C(=N\NC(=O)c1cc(O)ccc1O)c1cccc(NC(=O)c2cccc(Cl)c2)c1	-2.1	-2.3	-1.4	-28.2	6.5	0.2
C[C@@H]1CN([C@H](C)CO)C(=O)c2cc(NC(=O)C3CCCCC3)ccc2O[C@H]1CN(C)Cc1ccc(-c2ccccc2)cc1	-16.3	1.3	0.2	-2.3	-4.6	0.5
COc1ccccc1CN1CC(C(=O)N(C)Cc2[nH]c3ccccc3c2C)CCC1=O (stereo unspecified)	-15.9	10.2	119.3*	-2.5	1.4	0.1
COc1ccccc1-c1nnc(C2CCN(S(=O)(=O)c3ccc([N+](=O)[O-])cc3)CC2)o1	-9.3	-5.6	.	9.0	4.1	0.4
COc1ccc(NS(=O)(=O)c2ccc(NC(=O)c3ccccc3Br)cc2)nn1	-19.1	-14.8	1.7	-25.5*	1.2	0.1
